{"data": "Assay results collected from several papers", "note": "Protocols differ between the studies behind these lines."}
{"SMILES": "Clc1ccc(Nc2ncnc3ccc(-c4cccc(N5CCOCC5)c4)cc23)cc1Cl", "assay": "shake flask", "system": "aqueous buffer", "setting": "pH 7.4", "quantity": "logD", "result": "> 4.2"}
{"SMILES": "Cc1cc(S(=O)(=O)N[C@]2(C)C[C@H](N3CCN(CC4CCN(c5ccc6c(c5F)n(C)c(=O)n6C5CCC(=O)NC5=O)CC4)CC3)C2)ccc1Nc1ncc(C(F)(F)F)c(N2CCC[C@](C)(O)C2)n1 (stereo partly shown)", "assay": "metabolic stability", "system": "rat, liver microsomes", "setting": "1 µM", "quantity": "scaled CLint", "result": "< 21 mL/min/kg"}
{"SMILES": "c1cc(-c2ccc3ncnc(NC4CCOCC4)c3c2)cc(N2CCOCC2)c1", "assay": "shake flask", "system": "aqueous buffer", "setting": "pH 7.4", "quantity": "logD", "result": 3.3}
{"SMILES": "CCONC(=O)N1CCC[C@H](C(=O)NCc2nc(-c3ccc(C#N)cc3)cs2)C1", "assay": "metabolic stability", "system": "human, liver microsomes", "setting": "0.5 µM", "quantity": "microsomal CLint", "result": "9 µL/min/mg"}
{"SMILES": "O=C1NC(CF)(CF)C(=O)N1c1ccc(F)c(C(F)(F)F)c1", "assay": "HPLC", "setting": "pH 7.4", "quantity": "chromatographic logD", "result": 3}
{"SMILES": "C[C@@H](Oc1ccc(S(C)(=O)=O)cc1C(=O)N1C[C@@H]2C[C@]2(c2cc(C(F)(F)F)on2)C1)C(F)(F)F", "system": "human, plasma", "setting": "oral, 10 mg, single dose, fasted", "quantity": "CL/F", "result": "82.9 mL/min"}
{"SMILES": "C[C@H]1CN(c2ccc(C3CCC(=O)NC3=O)cc2F)CCN1CC12CCC(NS(=O)(=O)c3ccc(Nc4ncc(C(F)(F)F)c(N5CCC[C@](C)(O)C5)n4)c(F)c3)(CC1)CO2 (stereo partly shown)", "assay": "metabolic stability", "system": "human, liver microsomes", "setting": "1 µM", "quantity": "scaled CLint", "result": "22 mL/min/kg"}
{"SMILES": "O=c1c2c([nH]c3c(Oc4ccc(OC(F)(F)F)cc4)cccc13)CCCC2", "assay": "metabolic stability", "system": "human, liver microsomes", "setting": "1 µM, pH 7.4", "quantity": "microsomal CLint", "result": "21 µL/min/mg"}
{"SMILES": "Cc1cc(S(=O)(=O)N[C@H]2CC[C@H](N3CCN(CC4CCN(c5cccc6c5n(C)c(=O)n6C5CCC(=O)NC5=O)CC4)CC3)CC2)ccc1Nc1ncc(C(F)(F)F)c(N2CCC[C@](C)(O)C2)n1 (stereo partly shown)", "assay": "metabolic stability", "system": "human, liver microsomes", "setting": "1 µM", "quantity": "scaled CLint", "result": "33 mL/min/kg"}
{"SMILES": "CC(C)n1c(C2CCNCC2)nc2c([N+](=O)[O-])c(Br)c(Br)cc21", "system": "human, urine", "setting": "oral, 50 mg, single dose", "quantity": "renal clearance", "result": "14.5 mL/min"}
{"SMILES": "CC1(C)NC(=O)N(c2ccc(F)c(F)c2)C1=O", "assay": "HPLC", "setting": "pH 7.4", "quantity": "chromatographic logD", "result": 1.8}
{"SMILES": "COc1ccc2c(c1)CN(C(=O)CCN1CCC(Cc3ccccc3)CC1)CC[S@@+]2[O-]", "system": "male human, plasma", "setting": "intravenous, 0.6 mg/kg, healthy volunteers", "quantity": "clearance", "result": "175 mL/min"}
{"SMILES": "CCONC(=O)N1CCC[C@H](C(=O)N[C@@H](C)c2nc(-c3ccc(C#N)cc3)cs2)C1", "assay": "metabolic stability", "system": "male Sprague-Dawley rat, liver microsomes", "setting": "0.5 µM", "quantity": "microsomal CLint", "result": "36 µL/min/mg"}
{"SMILES": "Cc1cc(S(=O)(=O)NC2CC(N3CC[C@@H](OC4CN(c5cccc6c5n(C)c(=O)n6C5CCC(=O)NC5=O)C4)[C@H](F)C3)C2)ccc1Nc1ncc(C(F)(F)F)c(N2CCC[C@](C)(O)C2)n1 (stereo partly shown)", "assay": "metabolic stability", "system": "human, liver microsomes", "setting": "1 µM", "quantity": "scaled CLint", "result": "28 mL/min/kg"}
{"SMILES": "CC1(C(F)(F)F)NC(=O)N(c2ccc(F)c(C(F)(F)F)c2)C1=O (stereo not shown)", "assay": "HPLC", "setting": "pH 7.4", "quantity": "chromatographic logD", "result": 3.5}
{"SMILES": "N[C@@H](COCC(=O)N1CCC[C@H](C(=O)NCc2nc(-c3ccc(C(F)(F)F)cc3)cs2)C1)c1ccccc1", "assay": "metabolic stability", "system": "human, liver microsomes", "setting": "0.5 µM", "quantity": "microsomal CLint", "result": "65 µL/min/mg"}
{"SMILES": "C[C@]1(O)CCCN(c2nc(Nc3ccc(S(=O)(=O)N[C@@H]4CCN(CC5CCN(c6ccc(C7CCC(=O)NC7=O)cc6F)CC5)C[C@H]4F)cc3F)ncc2C(F)(F)F)C1 (stereo partly shown)", "assay": "metabolic stability", "system": "human, liver microsomes", "setting": "1 µM", "quantity": "scaled CLint", "result": "22 mL/min/kg"}
{"SMILES": "CN1CCN(c2cccc(-c3ccc4ncnc(Nc5ncco5)c4c3)c2)CC1", "assay": "shake flask", "system": "aqueous buffer", "setting": "pH 7.4", "quantity": "logD", "result": 3.3}
{"SMILES": "CC1(C(F)F)NC(=O)N(c2ccc(F)c(C(F)(F)F)c2)C1=O (stereo not shown)", "assay": "HPLC", "setting": "pH 7.4", "quantity": "chromatographic logD", "result": 3.2}
{"SMILES": "Cc1cc(S(=O)(=O)NC2CC(N3CCN(CC4CCN(c5ccc6c(c5F)n(C)c(=O)n6C5CCC(=O)NC5=O)CC4)CC3)C2)ccc1Nc1ncc(C(F)(F)F)c(N2CCCC(C)(O)C2)n1 (stereo not shown)", "assay": "metabolic stability", "system": "rat, liver microsomes", "setting": "1 µM", "quantity": "scaled CLint", "result": "< 21 mL/min/kg"}
{"SMILES": "OC[C@H]1O[C@@H](c2cc(Cc3ccc(C4CC4)cc3)c(Cl)c3c2CCO3)[C@H](O)[C@@H](O)[C@@H]1O", "system": "human, plasma", "setting": "oral, 0.3 mg, single dose, fasted", "quantity": "CL/F", "result": "157 mL/min"}
{"SMILES": "COCC(=O)N1CCC[C@H](C(=O)NCc2nc(-c3ccccc3)cs2)C1", "assay": "metabolic stability", "system": "male Sprague-Dawley rat, liver microsomes", "setting": "0.5 µM", "quantity": "microsomal CLint", "result": "19 µL/min/mg"}
{"SMILES": "CCS(=O)(=O)N1CCC2(CC1)NC(=O)N(c1ccc(F)c(C(F)(F)F)c1)C2=O", "assay": "HPLC", "setting": "pH 7.4", "quantity": "chromatographic logD", "result": 3.1}
{"SMILES": "Cc1cc(S(=O)(=O)NC2CC(N3CCN(CC4CCN(c5ccc(NC6CCC(=O)NC6=O)cc5C)CC4)CC3)C2)ccc1Nc1ncc(C(F)(F)F)c(N2CCC[C@](C)(O)C2)n1 (stereo partly shown)", "assay": "metabolic stability", "system": "rat, liver microsomes", "setting": "1 µM", "quantity": "scaled CLint", "result": "< 21 mL/min/kg"}
{"SMILES": "O=c1c2ccc(Oc3ccc(OC(F)(F)F)cc3)cc2[nH]c2cc(F)c(Cl)cc12", "assay": "metabolic stability", "system": "human, liver microsomes", "setting": "1 µM, pH 7.4", "quantity": "microsomal CLint", "result": "2.59 µL/min/mg"}
{"SMILES": "CC(C)(N)COCC(=O)N1CCC[C@H](C(=O)NCc2nc(-c3ccc(C(F)(F)F)cc3)cs2)C1", "assay": "metabolic stability", "system": "human, liver microsomes", "setting": "0.5 µM", "quantity": "scaled CLint", "result": "< 4 mL/min/kg"}
{"SMILES": "CC1(C)NC(=O)N(c2cccc(C(F)(F)F)n2)C1=O", "assay": "HPLC", "setting": "pH 7.4", "quantity": "chromatographic logD", "result": 1.6}
{"SMILES": "c1coc(Nc2ncnc3ccc(-c4cncc(N5CCOCC5)n4)cc23)n1", "assay": "shake flask", "system": "aqueous buffer", "setting": "pH 7.4", "quantity": "logD", "result": 3.5}
{"SMILES": "CCOCC(=O)N1CCC[C@H](C(=O)NCc2nc(-c3ccc(C#N)nc3)cs2)C1", "assay": "metabolic stability", "system": "male Sprague-Dawley rat, liver microsomes", "setting": "0.5 µM", "quantity": "microsomal CLint", "result": "11 µL/min/mg"}
{"SMILES": "O=c1c2ccc(Oc3ccc(OC(F)(F)F)cc3)cc2[nH]c2ccc(Cl)c(F)c12", "assay": "metabolic stability", "system": "human, liver microsomes", "setting": "1 µM, pH 7.4", "quantity": "microsomal CLint", "result": "9.02 µL/min/mg"}
{"SMILES": "CC1(C)NC(=O)N(c2ccc(F)c(Br)c2)C1=O", "assay": "HPLC", "setting": "pH 7.4", "quantity": "chromatographic logD", "result": 2.4}
{"SMILES": "Cc1ccc(-c2csc(CNC(=O)[C@H]3CCCN(C(=O)[C@H]4CCC(C)(C)O4)[C@H]3C)n2)cn1", "assay": "metabolic stability", "system": "male Sprague-Dawley rat, liver microsomes", "setting": "0.5 µM", "quantity": "microsomal CLint", "result": "197 µL/min/mg"}
{"SMILES": "O=C1NC2(CCS(=O)(=O)CC2)C(=O)N1c1ccc(F)c(C(F)(F)F)c1", "assay": "HPLC", "setting": "pH 7.4", "quantity": "chromatographic logD", "result": 2.6}
{"SMILES": "CCOCC(=O)N1CC[C@@H](C)[C@H](C(=O)NCc2nc(-c3ccc(C)nc3)cs2)C1 (racemic)", "assay": "metabolic stability", "system": "human, liver microsomes", "setting": "0.5 µM", "quantity": "microsomal CLint", "result": "6.9 µL/min/mg"}
